Experimental data taken from ChEMBL document CHEMBL4184143 (J Med Chem, 2017).

How the values were obtained:
Mus musculus = experiment: Toxicity in SCID mouse implanted with human MDA-MB-231 cells assessed as weight loss at 40 mg/kg, po qd measured 2 to 3 times weekly during treatment and weekly post dose; assay type: organism-based; conditions: in vivo
In short: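 At ~100 mm3, mice were randomized to treatment or vehicle control. Tumors were measured by electronic calipers. Animals were checked daily for signs of toxicity and weighed 2–3 times weekly on treatment, then at least weekly afterwards.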

[1] = Half life in Sprague-Dawley rat at 5 mg/kg, iv by LC/MS method; assay type: ADME, organism-based; conditions: in vivo
[2] = biological target: T1, Bromodomain-containing protein 4 (Homo sapiens, UniProt O60885); experiment: Inhibition of FAM-labeled ZBA248 binding to recombinant human N-terminal His6-tagged BRD4 bromodomain 1 (44 to 168 residues) expressed in Rosetta2 DE3 cells after 30 mins by Flourescence polarization assay; assay type: biochemical
[3] = biological target: Bromodomain-containing protein 8 (Homo sapiens, UniProt Q9H0E9); experiment: Binding affinity to human partial length BRD8 bromodomain 1 (S700 to F854 residues) expressed in mammalian expression system by BROMOscan assay
[4] = biological target: T1, Bromodomain-containing protein 4; experiment: Binding affinity to recombinant human BRD4 bromodomain 1 (44 to 168 residues) by BROMOscan assay
[5] = biological target: Transcription intermediary factor 1-alpha (Homo sapiens, UniProt O15164); experiment: Binding affinity to human partial length TRIM24 expressed in bacterial expression system by BROMOscan assay
[6] = Half life in SCID mouse at 25 mg/kg, po by LC/MS method; assay type: ADME, organism-based; conditions: in vivo
HCC1143 = experiment: Cytotoxicity against human HCC1143 cells assessed as cell growth inhibition after 4 days by WST-8 assay; assay type: functional, cell-based; conditions: HCC1143, 96 h
In short: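 Breast cancer cells were seeded at 3,000 cells/well, treated with serially diluted compound in medium and cultured for 4 days. Growth was read by WST-8 (10% v/v final, 1–3 h) at 450 nm. Readings were normalized to DMSO-treated cells, and IC50 was obtained by nonlinear regression.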

[7] = Cmax in SCID mouse at 25 mg/kg, po by LC/MS method; assay type: ADME, organism-based; set-up: dose 25 mg/kg, route oral; conditions: in vivo

Transcription intermediary factor 1-alpha, sequence (O15164 whole entry): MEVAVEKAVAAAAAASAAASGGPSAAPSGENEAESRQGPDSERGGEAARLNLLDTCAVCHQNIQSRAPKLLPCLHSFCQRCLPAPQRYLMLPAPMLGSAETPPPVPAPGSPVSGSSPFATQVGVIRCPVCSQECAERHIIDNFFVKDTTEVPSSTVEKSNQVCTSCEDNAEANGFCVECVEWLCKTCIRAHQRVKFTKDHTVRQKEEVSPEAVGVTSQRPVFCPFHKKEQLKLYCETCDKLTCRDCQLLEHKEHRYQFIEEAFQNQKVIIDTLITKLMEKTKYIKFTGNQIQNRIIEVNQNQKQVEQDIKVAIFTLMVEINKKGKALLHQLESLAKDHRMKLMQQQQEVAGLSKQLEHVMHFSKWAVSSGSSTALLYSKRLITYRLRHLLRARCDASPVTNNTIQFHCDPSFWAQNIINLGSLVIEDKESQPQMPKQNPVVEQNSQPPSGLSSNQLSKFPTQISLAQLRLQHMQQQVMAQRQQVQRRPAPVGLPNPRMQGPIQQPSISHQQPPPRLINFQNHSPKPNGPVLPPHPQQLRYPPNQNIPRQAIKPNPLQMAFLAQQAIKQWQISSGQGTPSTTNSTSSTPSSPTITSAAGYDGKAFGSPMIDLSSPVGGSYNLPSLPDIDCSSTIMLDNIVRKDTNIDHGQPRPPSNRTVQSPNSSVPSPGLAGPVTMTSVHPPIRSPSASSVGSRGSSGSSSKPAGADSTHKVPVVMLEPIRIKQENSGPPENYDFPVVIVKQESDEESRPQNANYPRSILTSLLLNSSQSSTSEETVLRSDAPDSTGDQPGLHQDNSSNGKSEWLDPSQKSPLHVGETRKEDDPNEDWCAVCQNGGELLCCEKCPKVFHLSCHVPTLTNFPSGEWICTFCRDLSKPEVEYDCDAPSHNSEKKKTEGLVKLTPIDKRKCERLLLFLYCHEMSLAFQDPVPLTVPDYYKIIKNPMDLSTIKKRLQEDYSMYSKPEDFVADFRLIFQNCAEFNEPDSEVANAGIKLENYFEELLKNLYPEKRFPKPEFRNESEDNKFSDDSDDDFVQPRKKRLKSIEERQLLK
Bromodomain-containing protein 8, sequence (Q9H0E9 whole entry, the tested form may be a part): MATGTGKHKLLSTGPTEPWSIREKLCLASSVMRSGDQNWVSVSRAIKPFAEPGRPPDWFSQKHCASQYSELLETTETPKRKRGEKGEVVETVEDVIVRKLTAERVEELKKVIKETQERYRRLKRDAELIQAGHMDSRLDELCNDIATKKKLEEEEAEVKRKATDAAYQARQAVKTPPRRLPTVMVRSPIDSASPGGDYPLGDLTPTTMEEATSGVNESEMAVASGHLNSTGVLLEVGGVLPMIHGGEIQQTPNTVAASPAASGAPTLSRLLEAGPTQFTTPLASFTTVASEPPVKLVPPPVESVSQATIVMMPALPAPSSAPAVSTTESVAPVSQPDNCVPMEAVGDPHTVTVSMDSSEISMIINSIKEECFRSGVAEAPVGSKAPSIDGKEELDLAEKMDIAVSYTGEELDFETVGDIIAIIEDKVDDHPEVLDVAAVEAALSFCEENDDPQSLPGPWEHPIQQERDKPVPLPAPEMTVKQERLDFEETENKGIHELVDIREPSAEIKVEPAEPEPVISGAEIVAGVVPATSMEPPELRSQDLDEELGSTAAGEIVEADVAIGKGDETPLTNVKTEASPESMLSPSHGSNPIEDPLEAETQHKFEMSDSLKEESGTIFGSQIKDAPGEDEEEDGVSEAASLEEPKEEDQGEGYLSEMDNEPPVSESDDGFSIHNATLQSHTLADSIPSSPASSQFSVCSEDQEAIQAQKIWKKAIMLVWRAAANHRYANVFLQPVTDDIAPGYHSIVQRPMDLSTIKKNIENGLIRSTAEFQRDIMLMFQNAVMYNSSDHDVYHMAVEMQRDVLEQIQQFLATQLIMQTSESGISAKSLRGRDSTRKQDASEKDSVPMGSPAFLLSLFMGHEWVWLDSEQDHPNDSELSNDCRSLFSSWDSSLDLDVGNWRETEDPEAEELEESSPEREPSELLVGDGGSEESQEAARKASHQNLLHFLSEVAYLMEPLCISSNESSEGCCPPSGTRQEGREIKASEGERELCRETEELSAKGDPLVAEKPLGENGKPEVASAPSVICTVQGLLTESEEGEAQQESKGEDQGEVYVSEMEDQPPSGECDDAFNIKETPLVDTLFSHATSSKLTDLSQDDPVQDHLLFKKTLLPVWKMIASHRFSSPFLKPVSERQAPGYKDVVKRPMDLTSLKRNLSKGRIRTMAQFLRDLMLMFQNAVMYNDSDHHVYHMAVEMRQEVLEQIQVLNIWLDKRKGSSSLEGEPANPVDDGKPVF

In the case of `COc1cc2c(cc1-c1c(C)noc1C)[nH]c1nc(C)nc(-c3ccnc4ccccc34)c12`, the Activity (Mus musculus) is reported as “Non-Toxic”, the half-life [1] is reported as 2.4 h and the IC50 [2] is reported as 28.2 nM. For the same compound, the Ki [2] was 8.2 nM, the Kd [3] was greater than 4000 nM and the Kd [4] was 8.4 nM. For the same compound, the Kd [5] was greater than 4000 nM, the half-life [6] was 1.6 h and the IC50 (HCC1143) was greater than 2000 nM. For the same compound, the Cmax [7] was 983 ng/mL.
